# Bioassay records (PubChem)
# An excerpt weighted towards active compounds, which were near 2.3% of everything screened.
# TRPC4 PAM: TRPC4 (mouse) allosteric potentiation. Q9QUQ5. HEK293 TRPC4beta/mu-opioid, DAMGO EC20, Fluo-4 Ca2+ flux; stronger effect = higher value. B-score at 10 µM. actives 0.42% (n = 310,000);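 active = B-score of calcium response area above 5 SD of library B-scores, with initial fluorescence ratio within 5 SD of library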;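 also: B-score of integrated fluorescence ratio over time as area under calcium response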
# TRPC4 block: blocks the mouse TRPC4 cation channel. Q9QUQ5. HEK293 TRPC4beta/mu-opioid, DAMGO-evoked Fluo4 calcium flux; stronger effect = lower value. B-score at 10 µM. actives 0.39% (n = 300,000). AID 2247;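 active = B-score over 3 SD under the library average, no early fluorescence shift, positive overall ratio signal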
#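 Material: HEK293 cells with stable TRPC4beta plus mu-opioid receptor expression; probe or stimulus: DAMGO in two steps, submaximal then maximal; technique: Fluo4 calcium fluorescence by kinetic imaging, 5 s 1 Hz baseline; measure: integrated fluorescence ratio relative to baseline, converted to per-well B score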
# TRPC6 inh: inhibitors of mouse TRPC6 channel; Q61143; HEK293-TRPC6, membrane potential dye, ACh-evoked depolarization; stronger effect = lower value; B-score at 10 µM; actives 1.1% (n = 310,000);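 active = B-score under library mean minus 3 SD, initial fluorescence not abnormally high, positive integrated signal ratio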;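 also: B-score derived from integrated fluorescence ratio over the kinetic read; more negative B-score means stronger inhibition of depolarization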
# TRPC6 activator: mouse TRPC6 channel activation; actives 0.13% (n = 310,000); HEK293-TRPC6 membrane potential dye fluorescence; stronger effect = higher value; Q61143; B-score at 10 µM;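 active = B-score of the integrated fluorescence ratio above library mean plus 3 SD, and starting fluorescence ratio within library mean plus 5 SD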;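 also: higher score means more depolarization so channel activation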
# TRPC4 act: activators of mouse TRPC4 channel; Q9QUQ5; HEK293 TRPC4beta/mu-opioid, Fluo4 calcium fluorescence; stronger effect = higher value; B-score at 10 µM; actives 0.49% (n = 310,000); AID 2237;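 active = B-score above 5 SD of library B-scores, and initial fluorescence ratio not above library mean plus 5 SD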;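 also: positive B-score marks a calcium rise read as TRPC4 activation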
#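 Test system: HEK293 cells stably co-expressing mouse TRPC4beta and mu-opioid receptor | Schedule: Fluo4 dye loading 45 min at room temperature, 110 s recording | Measured by: Kinetic Fluo4 calcium fluorescence, 5 s baseline at 1 Hz | Evaluation: B score of integrated ratio | Controls: Buffer (low) and maximal DAMGO (high)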
# * marks the source's active call; other numbers are inactive results; i = inactive.
SMILES,TRPC4 PAM,TRPC4 block,TRPC6 inh,TRPC6 activator,TRPC4 act
Cc1ccc(OCC(=O)N(C)CC(=O)Nc2cccc(F)c2)cc1,i,i,i,i,i
Cc1ccc(-c2nc(CS(=O)CC(=O)NCCCN3CC(C)CC(C)C3)c(C)o2)cc1 (stereo not given),i,i,i,i,62*
c1ccc(CC2CCN(C3=Nc4cccc5cccc3c45)CC2)cc1,i,i,-6.11*,i,i
O=C(/C=C/c1ccccc1)NCC(=O)N/N=C/c1cccs1,i,i,i,i,i
Cc1sc2c(c1C)C(=O)/C(=C\Nc1ccncc1)S(=O)(=O)N2C,i,i,i,i,i
COc1ccc(NC(=O)CC2Nc3cccc4cccc(c34)NC2=O)cc1 (stereo not given),i,i,i,i,i
Cc1ccc(-n2cccn2)c(CN2CCC(CO)(CCc3ccccc3)CC2)c1,i,i,i,i,56*
CCN1CCN(C(=O)c2ccc(CS(=O)(=O)Cc3ccccc3C)o2)CC1,i,i,i,i,i
O=C(NCC1CC1)[C@]1(C(F)(F)F)C[C@H](CCC2CCCCC2)CCCO1,i,i,i,i,i
Cc1cccc(NC(=S)NCC(c2ccccc2)N(C)C)c1 (stereo not given),i,i,i,i,231*
CSCC[C@H](NC(=O)N1CCn2c1nc1ccccc12)C(=O)NCc1ccc(F)cc1,20*,i,i,i,i
C=COc1ccc(N2C(=O)c3ccccc3OC2C)cc1 (stereo not given),i,i,i,i,i
CCOc1ccc(-n2c(C)c(C(C)=O)c3cc(O)ccc32)cc1,11*,i,i,i,i
COc1ccc(C(CNC(=O)c2ccc3c(c2)OCCO3)N(C)C)cc1 (stereo not given),i,i,i,i,164*
CC(=O)c1ccc(N2CCN(c3ccc(S(=O)(=O)NCCCN(C)C)cc3[N+](=O)[O-])CC2)cc1,26*,i,i,i,i
Cc1cc(C)c(Cn2ncn(-c3ccc(Br)cc3)c2=O)c(C)c1,i,i,i,i,i
COc1ccc(Cl)cc1C(=O)NCC(c1ccco1)N1CCCC1 (stereo not given),i,i,i,i,52*
CCOc1ccc(N=CNc2ccc(OCC)cc2)cc1,15*,i,i,i,i
COc1ccccc1-c1c(C(F)(F)F)oc2cc(OC(=O)c3ccc([N+](=O)[O-])cc3)ccc2c1=O,i,i,i,i,i
Cc1ccccc1Cn1c(CN2CCc3ccccc3C2)nc2c1c(=O)n(C)c(=O)n2C,119*,i,i,i,52*
Cc1ccc(NC(=O)C2CCC(N3C(=O)C4CCCCC4C3=O)CC2)cc1 (stereo not given),i,i,i,i,i
Cc1cccc(NC(=S)NC2CC3CCC(C2)N3Cc2ccco2)c1C (stereo not given),i,i,i,i,i
CSCCC(NC(=O)c1ccccc1)C(=O)Nc1ccc(NC(C)=O)cc1 (stereo not given),i,i,-5.2*,i,i
CCC(C)(C)NC(=O)C(c1sccc1C)N(Cc1ccco1)C(=O)c1csnn1 (stereo not given),i,i,-5.8*,i,i
Nc1ncc(Br)cc1S(=O)(=O)Nc1cc(C(F)(F)F)cc(C(F)(F)F)c1,i,i,i,i,46*
SMILES,TRPC4 PAM,TRPC4 block,TRPC6 inh,TRPC6 activator,TRPC4 act
CCc1ccc(NC(=O)N(CCN(C)C)C(C)c2cccnc2)cc1 (stereo not given),i,i,i,i,72*
CCOc1cccc(OCCCNCCCOC)c1,11*,i,i,i,i
Clc1cccc2c3c([nH]c12)CCNC3,16*,i,i,i,i
COc1ccc(NC(=O)CN(C)CCOc2ccc(Cl)cc2)cc1OC,15*,i,i,i,i
COc1cccc(CN2CC(C(=O)NCCOc3ccccc3)CCC2=O)c1 (stereo not given),i,i,i,i,i
COc1ccccc1CCC(=O)N(Cc1ccccc1)c1c(N)n(Cc2ccccc2)c(=O)[nH]c1=O,i,i,i,i,i
CC(C)CN(C(=O)CCCSc1nc2ccccc2[nH]1)c1c(N)n(Cc2ccccc2)c(=O)[nH]c1=O,i,i,i,i,i
O=C(Nc1ccccn1)c1ccc(Cl)c(S(=O)(=O)N2CCCCCC2)c1,i,i,i,i,i
O=C(N/N=C\C=C\c1ccc2c(c1)OCO2)C1COc2cc3ccccc3cc2O1 (stereo not given),12*,i,i,i,i
OCCNCc1cccc(OCc2ccc(Cl)cc2)c1,i,i,i,i,i
O=C(NCC(=O)N(c1cccc(F)c1)C(C(=O)NC1CCCC1)c1cccnc1)c1cccs1 (stereo not given),i,i,i,i,i
N=c1n(Cc2ccccc2)c2ccccc2n1Cc1ccccc1,i,i,i,i,i
CC(=O)c1c(O)c(C)c(O)c2c1OC1=CC(=O)C(C(C)=O)C(=O)[C@@]12C (stereo not given in full),i,-6*,i,i,90*
CN(C)CC/C=C1/c2ccc(F)cc2Sc2ccc(Cl)cc21,i,i,-5.84*,i,i
CCN(CC(=O)Nc1c(F)cccc1F)C(=O)c1ccc(NC(=O)CC2SC(N3CCCC3)=NC2=O)cc1 (stereo not given),i,i,i,i,i
CCN(CC)CCn1c(=N)n(CC(O)COc2cccc(C)c2)c2ccccc21 (stereo not given),i,-5*,i,i,i
NC(=O)C1CCN(C(=S)NCCc2ccccc2)CC1,i,i,i,i,i
COCc1cc(=O)[nH]c(N2CCN(Cc3ccc4c(c3)OCO4)CC2)n1,i,i,i,i,i
S=c1[nH]nc(-c2cc3c(s2)-c2ccccc2CC3)o1,i,-6*,i,i,i
Cc1cccn2c(=O)c(C=O)c(N3CCCCC3)nc12,i,i,i,i,i
O=C(O)c1cc([N+](=O)[O-])cc2c1C=Cc1ccccc1O2,i,i,i,i,i
CC(=O)OCC1O[C@@H](O[C@@H]2C[C@H]3C(C)(C)[C@H](OC(C)=O)CC[C@]3(C)[C@H]3CC[C@]45C[C@]4(CC[C@H]5[C@@H](C)C[C@@H](O)[C@H](O)C(C)(C)O)[C@@]32C)[C@H](O)[C@@H](O)[C@@H]1O (stereo not given in full),i,i,i,i,110*
O=C(O)c1cccc(S(=O)(=O)N2CCCC2)c1,i,i,i,i,i
O=C(N/N=C/c1cc2c(cc1Br)OCO2)c1cc2ccccc2o1,i,-7*,i,i,i
Cc1csc(NC(=O)CSc2nc(=O)[nH]c3c2CCCC3)n1,i,i,i,i,i
